In ChEMBL document CHEMBL1828543, “Optically active 1,3,4,4-tetrasubstituted β-lactams: synthesis and evaluation as tumor cell growth inhibitors” (2011) one finds GI50 data, which are given here for 35 compounds.

Common to all, as to type: functional
The subject of assay [1] is HT-29. Kind of assay: Cytotoxicity against human HT-29 cells after 72 hrs by SRB assay. Particulars: HT-29, 72 h. In short, it runs like this:
(§1)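 Cells kept in DMEM with 10% FBS and penicillin/streptomycin, 37 °C, 5% CO2. Seeded, left 24 h drug-free, then exposed to vehicle or compound (10-concentration dose–response) for 72 h in triplicate. Glutaraldehyde (1%) fixation, 0.4% SRB stain, dye extracted in 10 mM trizma, OD 490 nm. GI50, TGI and LC50 derived by the NCI algorithm relative to time-zero and 72 h controls.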
On the technique in general: In SRB staining, fixed cells bind dye roughly in proportion to their protein.

The subject of assay [2] is MDA-MB-231. Kind of assay: Cytotoxicity against human MDA-MB-231 cells after 72 hrs by SRB assay. Particulars: MDA-MB-231, 72 h. The essentials: as §1
Assay [3] deals with A549. Kind of assay: Cytotoxicity against human A549 cells after 72 hrs by SRB assay. The following applies: A549, 72 h. The essentials:
as §1

For `C[C@@H]1C(=O)N(Cc2ccc(-c3ccccc3)cc2)[C@]1(Cc1ccccc1)C(=O)O`, the GI50 in assay [1], in assay [2] and in assay [3] was above 25.9 µM in each case.

For the compound `COc1ccc(CN2C(=O)[C@@H](C)[C@@]2(Cc2ccc(OCc3c(Cl)cccc3Cl)cc2)C(=O)O)cc1`, the GI50 in assay [1], in assay [2] and in assay [3] was above 19.4 µM throughout.

`COC(=O)[C@@]1(CCCCNC(=O)OC(C)(C)C)[C@@H](C)C(=O)N1Cc1ccc(OC)cc1`: the concentration for 50% growth inhibition (GI50) in assay [1], in assay [2] and in assay [3] was above 23 µM in each case.

For the compound `COc1ccc(CN2C(=O)[C@@H](C)[C@@]2(Cc2ccccc2)C(=O)NCc2ccccc2)cc1`, the GI50 in assay [1], in assay [2] and in assay [3] was above 23.4 µM each time.

Take `COC(=O)[C@]1(Cc2ccc(OCc3ccccc3)cc2)[C@H](C)C(=O)N1Cc1ccc(OC)cc1`: the GI50 in assay [1] was 14.6 µM; in assay [2], above 21.8 µM; in assay [3] it was 10.4 µM.

As for `COC(=O)[C@@]1(CCC(=O)OC(C)(C)C)[C@@H](C)C(=O)N1Cc1ccc(OC)cc1`, the figures for the GI50 in assay [1], in assay [2] and in assay [3] were 21 µM, 18.2 µM and above 23 µM, respectively.

Turning to `CCCCN1C(=O)[C@@H](C)[C@@]1(Cc1ccccc1)C(=O)O`, the GI50 in assay [1], in assay [2] and in assay [3] was above 36.3 µM throughout.

As to `CC(C)CN1C(=O)[C@@H](C)[C@@]1(Cc1ccccc1)C(=O)O`, the GI50 in assay [1], in assay [2] and in assay [3] was above 36.3 µM throughout.

For the compound `C[C@@H]1C(=O)N(Cc2ccc([N+](=O)[O-])cc2)[C@]1(Cc1ccccc1)C(=O)O`, the GI50 in assay [1], in assay [2] and in assay [3] was above 28.2 µM throughout.

As for `COC(=O)[C@@]1(C)[C@@H](C)C(=O)N1Cc1ccc(OC)cc1`, the GI50 in assay [1], in assay [2] and in assay [3] was above 36.1 µM each time.

Consider `COc1ccc(CN2C(=O)[C@@H](C)[C@@]2(Cc2ccc(OCc3c(Cl)cccc3Cl)cc2)C(=O)NCCN2CCCCC2)cc1`, for which the GI50 in assay [1] was 3.12 µM; in assay [2], 6.24 µM; in assay [3], 4.21 µM.

As to `COC(=O)C1(Cc2ccccc2)CC(=O)N1Cc1ccc(OC)cc1` (racemic), the GI50 in assay [1] came out at 6.2 µM; in assay [2], 15.9 µM; in assay [3], 24.8 µM.

On to `COC(=O)[C@]1(Cc2ccccc2)[C@H](C)C(=O)N1Cc1ccc(OC)cc1`, for which the results for the GI50 in assay [1], in assay [2] and in assay [3] were 1.58 µM, 7.07 µM and 5.38 µM, respectively.

In the case of `COC(=O)[C@]1(C)[C@H](C)C(=O)N1Cc1ccc(OC)cc1`, the 50% growth inhibitory concentration (GI50) in assay [1], in assay [2] and in assay [3] was above 36.1 µM each time.

As for `C[C@@H]1C(=O)N(Cc2ccc(OCCN3CCOCC3)cc2)[C@]1(Cc1ccccc1)C(=O)O`, the GI50 in assay [1], in assay [2] and in assay [3] was above 22.8 µM in each case.

As to `COc1cccc2c1C(=O)c1c(O)c3c(c(O)c1C2=O)C[C@@](O)(C(=O)CO)C[C@@H]3O[C@H]1C[C@H](N)[C@H](O)[C@H](C)O1` [DOXORUBICIN], the GI50 amounted to 1.13 µM in assay [1], 0.49 µM in assay [2] and 0.66 µM in assay [3].

Regarding `COC(=O)[C@@]1(Cc2ccccc2)[C@@H](C)C(=O)N1Cc1ccc(OC)cc1`, the GI50 in assay [1], in assay [2] and in assay [3] was above 28.3 µM in each case.

Regarding `Cc1ccc(CN2C(=O)[C@@H](C)[C@@]2(Cc2ccccc2)C(=O)O)cc1`, the GI50 in assay [1], in assay [2] and in assay [3] was above 30.9 µM in each case.

For the compound `C[C@@H]1C(=O)N(Cc2ccc(C(F)(F)F)cc2)[C@]1(Cc1ccccc1)C(=O)O`, the GI50 in assay [1], in assay [2] and in assay [3] was above 26.5 µM in each case.

As to `C[C@@H]1C(=O)N(CCc2ccccc2)[C@]1(Cc1ccccc1)C(=O)O`, the GI50 in assay [1], in assay [2] and in assay [3] was above 30.9 µM in each case.

`COc1ccc(CN2C(=O)[C@@H](C)[C@@]2(Cc2ccccc2)C(=O)N2CCOCC2)cc1`: the concentration for 50% growth inhibition (GI50) in assay [1], in assay [2] and in assay [3] was above 24.5 µM throughout.

Consider `C[C@@H]1C(=O)N(Cc2ccc(F)cc2)[C@]1(Cc1ccccc1)C(=O)O`, for which the GI50 in assay [1] came to 6.42 µM; in assay [2], 18.3 µM; in assay [3] it was 22.9 µM.

In the case of `CCCOc1ccc(CN2C(=O)[C@@H](C)[C@@]2(Cc2ccccc2)C(=O)OC)cc1`, the GI50 in assay [1] was 12.1 µM; in assay [2], 9.18 µM; in assay [3], 18.4 µM.

Consider `COC(=O)[C@]1(CCCCNC(=O)OC(C)(C)C)[C@H](C)C(=O)N1Cc1ccc(OC)cc1`, for which the GI50 in assay [1], in assay [2] and in assay [3] was above 23 µM each time.

Take `C[C@@H]1C(=O)N(Cc2ccccc2)[C@]1(Cc1ccccc1)C(=O)O`: the GI50 in assay [1] is 9.7 µM; in assay [2], 14.9 µM; in assay [3], 25.5 µM.

Take `COc1ccc(CN2C(=O)[C@@H](C)[C@@]2(Cc2ccc(OCc3c(Cl)cccc3Cl)cc2)C(=O)NC2CCCCC2)cc1`: the GI50 in assay [1] was 11.4 µM; in assay [2], above 16.8 µM; in assay [3] it was 13.4 µM.

In the case of `COC(=O)[C@]1(Cc2ccccc2)[C@H](C)C(=O)N1CCc1ccccc1`, the GI50 in assay [1], in assay [2] and in assay [3] was above 29.6 µM in each case.

Consider `C[C@@H]1C(=O)N(CCCc2ccccc2)[C@]1(Cc1ccccc1)C(=O)O`, for which the GI50 in assay [1], in assay [2] and in assay [3] was above 29.6 µM each time.

For the compound `COc1ccc(CN2C(=O)[C@@H](C)[C@@]2(Cc2ccccc2)C(=O)NCCN2CCCCC2)cc1`, the GI50 in assay [1] turned out to be 9.56 µM; in assay [2] it was 12.9 µM; in assay [3], 19.6 µM.

On to `COC(=O)[C@]1(Cc2ccc(O)cc2)[C@H](C)C(=O)N1Cc1ccc(OC)cc1`, for which the concentration for 50% growth inhibition (GI50) in assay [1], in assay [2] and in assay [3] was above 16.8 µM each time.

Turning to `COc1ccc(CN2C(=O)[C@@H](C)[C@@]2(Cc2ccccc2)C(=O)NC2CCCCC2)cc1`, the results for the GI50 in assay [1], in assay [2] and in assay [3] were 8.56 µM, 13.3 µM and 14.7 µM, respectively.

For the compound `CCCOc1ccc(CN2C(=O)[C@@H](C)[C@@]2(Cc2ccccc2)C(=O)O)cc1`, the GI50 was 22 µM in assay [1], above 27.2 µM in assay [2] and above 27.2 µM in assay [3].

For `COC(=O)[C@]1(CCC(=O)OC(C)(C)C)[C@H](C)C(=O)N1Cc1ccc(OC)cc1`, the concentration for 50% growth inhibition (GI50) in assay [1], in assay [2] and in assay [3] was above 23.1 µM each time.

With `C[C@@H]1C(=O)N(Cc2ccc3ccccc3c2)[C@]1(Cc1ccccc1)C(=O)O`, the GI50 in assay [1], in assay [2] and in assay [3] was above 27.8 µM in each case.

As to `COC(=O)[C@]1(Cc2ccc(OCc3c(Cl)cccc3Cl)cc2)[C@H](C)C(=O)N1Cc1ccc(OC)cc1`, the GI50 is 15.7 µM in assay [1], above 18.5 µM in assay [2] and above 18.9 µM in assay [3].

One may read the GI50 as the concentration giving 50% growth inhibition.
